Source: ChEMBL document CHEMBL1671684, “In vitro resistance profile of the hepatitis C virus NS3/4A protease inhibitor TMC435” (Antimicrob Agents Chemother, 2010)
Calls of active or inactive are those of the source. No cut-off for these calls is given here.

What was measured:
Hepatitis C virus [1] = test: Antiviral activity against Hepatitis C virus subtype 1b expressing NS3 T54S mutant infected in HuH7 cells after 48 hrs by luciferase reporter assay; assay type: functional, organism-based, Hepacivirus hominis; settings: genotype 1b, Huh-7, 48 h
Procedure, shortened: (§1)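 Genotype 1b con1 subgenomic bicistronic replicon (clone ET) with luciferase reporter and adaptive mutations E1202G, T1280I, K1846T, carrying site-directed NS3 single or double mutations. 10 μg wild-type or mutant replicon RNA electroporated into Huh7-lunet cells, seeded 4,000 cells/well over a nine-point inhibitor dilution series, 48 h at 37°C, 5% CO2, then luminescence read. EC50 taken as median of individual experiments; fold change relative to parental replicon EC50.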

Hepatitis C virus [2] = test: Antiviral activity against Hepatitis C virus subtype 1b expressing NS3 Q80L mutant infected in HuH7 cells after 48 hrs by luciferase reporter assay; assay type: functional, organism-based, Hepacivirus hominis; settings: genotype 1b, Huh-7, 48 h; procedure, shortened: as §1
Hepatitis C virus [3] = test: Antiviral activity against Hepatitis C virus subtype 1b expressing NS3 R155M mutant infected in HuH7 cells after 48 hrs by luciferase reporter assay; assay type: functional, organism-based, Hepacivirus hominis; settings: genotype 1b, Huh-7, 48 h; procedure, shortened: as §1
Hepatitis C virus [4] = test: Antiviral activity against Hepatitis C virus subtype 1b expressing NS3 R155T mutant infected in HuH7 cells after 48 hrs by luciferase reporter assay; assay type: functional, organism-based, Hepacivirus hominis; settings: genotype 1b, Huh-7, 48 h; procedure, shortened: as §1
Hepatitis C virus [5] = test: Antiviral activity against Hepatitis C virus subtype 1b expressing NS3 A156G mutant infected in HuH7 cells after 48 hrs by luciferase reporter assay; assay type: functional, organism-based, Hepacivirus hominis; settings: genotype 1b, Huh-7, 48 h; procedure, shortened: as §1
Hepatitis C virus [6] = test: Antiviral activity against Hepatitis C virus subtype 1b expressing NS3 D168G mutant infected in HuH7 cells after 48 hrs by luciferase reporter assay; assay type: functional, organism-based, Hepacivirus hominis; settings: genotype 1b, Huh-7, 48 h; procedure, shortened: as §1
Hepatitis C virus [7] = test: Antiviral activity against Hepatitis C virus subtype 1b expressing NS3 D168N mutant infected in HuH7 cells after 48 hrs by luciferase reporter assay; assay type: functional, organism-based, Hepacivirus hominis; settings: genotype 1b, Huh-7, 48 h; procedure, shortened: as §1
Hepatitis C virus [8] = test: Antiviral activity against Hepatitis C virus subtype 1b expressing NS3 V170A mutant infected in HuH7 cells after 48 hrs by luciferase reporter assay; assay type: functional, organism-based, Hepacivirus hominis; settings: genotype 1b, Huh-7, 48 h; procedure, shortened: as §1
Hepatitis C virus [9] = test: Antiviral activity against Hepatitis C virus subtype 1b expressing NS3 Q80H and D168E mutant infected in HuH7 cells after 48 hrs by luciferase reporter assay; assay type: functional, organism-based, Hepacivirus hominis; settings: genotype 1b, Huh-7, 48 h; procedure, shortened: as §1
Hepatitis C virus [10] = test: Ratio of EC50 for Hepatitis C virus subtype 1b expressing NS3 Q80R mutant to EC50 for Hepatitis C virus subtype 1b expressing WT NS3 infected in HuH7 cells after 48 hrs by luciferase reporter assay; assay type: functional, Hepacivirus hominis, genotype 1b, Huh-7
Procedure, shortened: (§2)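 Transient replicon assay: site-directed single or multiple NS3 mutations engineered into genotype 1b (con1, clone ET) subgenomic bicistronic replicon with luciferase reporter and adaptive mutations E1202G, T1280I, K1846T. Huh7-lunet cells electroporated with 10 μg wild-type or mutant replicon RNA, seeded 4,000 cells/well with nine-point inhibitor dilution; 48 h, 37°C, 5% CO2; luminescence read-out. EC50 as median of individual experiments; fold change versus parental replicon EC50.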

Hepatitis C virus [11] = test: Ratio of EC50 for Hepatitis C virus subtype 1b expressing NS3 Q80G mutant to EC50 for Hepatitis C virus subtype 1b expressing WT NS3 infected in HuH7 cells after 48 hrs by luciferase reporter assay; assay type: functional, Hepacivirus hominis, genotype 1b, Huh-7; procedure, shortened: as §2
Hepatitis C virus [12] = test: Ratio of EC50 for Hepatitis C virus subtype 1b expressing NS3 A156S mutant to EC50 for Hepatitis C virus subtype 1b expressing WT NS3 infected in HuH7 cells after 48 hrs by luciferase reporter assay; assay type: functional, Hepacivirus hominis, genotype 1b, Huh-7; procedure, shortened: as §1
Hepatitis C virus [13] = test: Ratio of EC50 for Hepatitis C virus subtype 1b expressing NS3 D168N mutant to EC50 for Hepatitis C virus subtype 1b expressing WT NS3 infected in HuH7 cells after 48 hrs by luciferase reporter assay; assay type: functional, Hepacivirus hominis, genotype 1b, Huh-7; procedure, shortened: as §2
Hepatitis C virus [14] = test: Ratio of EC50 for Hepatitis C virus subtype 1b expressing NS3 D168V mutant to EC50 for Hepatitis C virus subtype 1b expressing WT NS3 infected in HuH7 cells after 48 hrs by luciferase reporter assay; assay type: functional, Hepacivirus hominis, genotype 1b, Huh-7; procedure, shortened: as §2
Hepatitis C virus [15] = test: Ratio of EC50 for Hepatitis C virus subtype 1b expressing NS3 F43S and D168E mutant to EC50 for Hepatitis C virus subtype 1b expressing WT NS3 infected in HuH7 cells after 48 hrs by luciferase reporter assay; assay type: functional, Hepacivirus hominis, genotype 1b, Huh-7; procedure, shortened: as §2
Hepatitis C virus [16] = test: Ratio of EC50 for Hepatitis C virus subtype 1b expressing NS3 Q80K and R155K mutant to EC50 for Hepatitis C virus subtype 1b expressing WT NS3 infected in HuH7 cells after 48 hrs by luciferase reporter assay; assay type: functional, Hepacivirus hominis, genotype 1b, Huh-7; procedure, shortened: as §2
Hepatitis C virus [17] = test: Antiviral activity against Hepatitis C virus subtype 1b expressing NS3 Q41R mutant infected in HuH7 cells after 48 hrs by luciferase reporter assay; assay type: functional, organism-based, Hepacivirus hominis; settings: genotype 1b, Huh-7, 48 h; procedure, shortened: as §1
Hepatitis C virus [18] = test: Ratio of EC50 for Hepatitis C virus subtype 1b expressing NS3 Q41R mutant to EC50 for Hepatitis C virus subtype 1b expressing WT NS3 infected in HuH7 cells after 48 hrs by luciferase reporter assay; assay type: functional, Hepacivirus hominis, genotype 1b, Huh-7; procedure, shortened: as §2
Hepatitis C virus [19] = test: Inhibition of Hepatitis C virus subtype 1b NS3/4A protease
[20] = Inhibition of Hepatitis C virus subtype 5a NS3/4A protease
[21] = Inhibition of Hepatitis C virus subtype 3a NS3/4A protease
Hepatitis C virus [22] = test: Antiviral activity against Hepatitis C virus subtype 2a JFH1 infected in HuH7.5 cells assessed as delay in occurrence of the viral-induced CPE at 500 nM after 3 days by luciferase reporter assay; assay type: functional, organism-based; settings: Hepacivirus hominis
Hepatitis C virus [23] = test: Antiviral activity against Hepatitis C virus subtype 2a JFH1 infected in HuH7.5 cells assessed as occurrence of the viral-induced CPE at 4000 nM after 3 days by luciferase reporter assay; assay type: functional, organism-based; settings: Hepacivirus hominis
Hepatitis C virus [24] = test: Antiviral activity against Hepatitis C virus subtype 2a JFH1 infected in HuH7.5 cells assessed as viral RNA replication after initial decline at 500 nM after 3 days by TaqMan RT-PCR; assay type: functional, organism-based; settings: Hepacivirus hominis
Hepatitis C virus [25] = test: Antiviral activity against Hepatitis C virus subtype 2a JFH1 infected in HuH7.5 cells assessed as viral RNA replication after initial decline at 4000 nM after 3 days by TaqMan RT-PCR; assay type: functional, organism-based; settings: Hepacivirus hominis
Hepatitis C virus [26] = test: Antiviral activity against Hepatitis C virus infected in HuH7 cells assessed as cell viability at 2.5 times EC50 after 2 to 3 weeks by neutral red assay in presence of 1,000 ug/ml G418; assay type: functional, organism-based; settings: Hepacivirus hominis; Huh-7
Procedure, shortened: (§3)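 Huh7-Luc genotype 1b (con1, clone ET) replicon cells, 20,000 per 10-cm dish in DMEM with 1,000 μg/ml G418. Cells got one inhibitor or a two-inhibitor combination, dosed as multiples of each inhibitor's EC50 from a genotype 1b luciferase replicon assay. Held at 37°C, 5% CO2, with medium plus compound refreshed twice weekly. After 2–3 weeks, surviving colonies were stained with neutral red and counted. Three independent experiments.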

Hepatitis C virus [27] = test: Antiviral activity against Hepatitis C virus infected in HuH7 cells assessed as cell viability at 10 times EC50 after 2 to 3 weeks by neutral red assay in presence of 1,000 ug/ml G418; assay type: functional, organism-based; settings: Hepacivirus hominis; Huh-7; procedure, shortened: as §3
Hepatitis C virus [28] = test: Antiviral activity against Hepatitis C virus infected in HuH7 cells assessed as cell viability at 25 times EC50 after 2 to 3 weeks by neutral red assay in presence of 1,000 ug/ml G418; assay type: functional, organism-based; settings: Hepacivirus hominis; Huh-7; procedure, shortened: as §3

Row | Compound | EC50 (Hepatitis C virus [1]) | EC50 (Hepatitis C virus [2]) | EC50 (Hepatitis C virus [3]) | EC50 (Hepatitis C virus [4]) | EC50 (Hepatitis C virus [5]) | EC50 (Hepatitis C virus [6]) | EC50 (Hepatitis C virus [7]) | EC50 (Hepatitis C virus [8]) | EC50 (Hepatitis C virus [9]) | Ratio EC50 (Hepatitis C virus [10]) | Ratio EC50 (Hepatitis C virus [11]) | Ratio EC50 (Hepatitis C virus [12]) | Ratio EC50 (Hepatitis C virus [13]) | Ratio EC50 (Hepatitis C virus [14]) | Ratio EC50 (Hepatitis C virus [15]) | Ratio EC50 (Hepatitis C virus [16]) | EC50 (Hepatitis C virus [17]) | Ratio EC50 (Hepatitis C virus [18]) | other results
1 | CC(C)(C)NC(=O)N[C@H](C(=O)N1C[C@H]2[C@@H]([C@H]1C(=O)NC(CC1CCC1)C(=O)C(N)=O)C2(C)C)C(C)(C)C (some centres undefined) [BOCEPREVIR] | 1110 nM | 133 nM | 792 nM | 5460 nM | 65 nM | 63 nM | 101 nM | 1550 nM | 20 nM | 0.5 | 1.2 | 3.5 | 1.9 | 0.5 | 3.2 | 5.1 | – | – | –
2 | COc1ccc2c(O[C@@H]3C[C@H]4C(=O)N[C@]5(C(=O)O)C[C@H]5/C=C\CCCCC[C@H](NC(=O)OC5CCCC5)C(=O)N4C3)cc(-c3csc(NC(C)C)n3)nc2c1 [CILUPREVIR] | 0.9 nM | – | 84 nM | 685 nM | 22 nM | 35 nM | 18 nM | – | 52 nM | 1.6 | 4.9 | 2.8 | 12 | 3213 | 12 | 736 | 2.3 nM | 2.8 | –
3 | COc1ccc2c(O[C@@H]3C[C@H]4C(=O)N[C@]5(C(=O)NS(=O)(=O)C6CC6)C[C@H]5/C=C\CCCCN(C)C(=O)[C@@H]4C3)cc(-c3nc(C(C)C)cs3)nc2c1C [SIMEPREVIR] | 5.4 nM | 12 nM | 3.5 nM | 314 nM | 206 nM | 42 nM | 79 nM | 22 nM | 1360 nM | 6.9 | 1.8 | 0.3 | 6.6 | 2591 | 694 | 364 | 18 nM | 1.7 | Ki (Hepatitis C virus [19]): 0.5 nM; IC50 [20]: < 13 nM; IC50 [21]: 37 nM; inhibition (Hepatitis C virus [22]): Active; inhibition (Hepatitis C virus [23]): Active; inhibition (Hepatitis C virus [24]): inactive; inhibition (Hepatitis C virus [25]): inactive; inhibition (Hepatitis C virus [26]): inactive; inhibition (Hepatitis C virus [27]): inactive; inhibition (Hepatitis C virus [28]): inactive
4 | CCC[C@H](NC(=O)[C@@H]1[C@H]2CCC[C@H]2CN1C(=O)[C@@H](NC(=O)[C@@H](NC(=O)c1cnccn1)C1CCCCC1)C(C)(C)C)C(=O)C(=O)NC1CC1 [TELAPREVIR] | – | – | 4110 nM | 22700 nM | 58 nM | – | 147 nM | – | – | 0.6 | 1.2 | 20 | 1.2 | – | – | 4.6 | – | – | –
